Series [1] is described as follows: Apparent permeability of the compound across apical side to basolateral side in human Caco-2 cells measured upto 180 mins by HPLC analysis. It counts as ADME, cell-based. On the technique in general: Caco-2 monolayers are a common model of the intestinal barrier.
A short description of series [2]: Effective permeability of compound at 500 uM incubated for 18 hrs by […] method. It counts as ADME. Conditions: read-out: Peff. The gist of the method:
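PAMPA-BBB: donor contained compound at 500 µM final in PBS pH 7.4 with 20% v/v MeOH. Incubated 18 h. Donor and acceptor concentrations measured by HPLC; effective permeability Pe (cm/s) calculated.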
A general note: In PAMPA a lipid-coated filter parts donor from acceptor wells.

The test system of series [3] is PC-12. Description: Inhibition of MPP+ induced GSH level in rat PC-12 cells at 50 uM preincubated with compound for 24 hrs followed by MPP+ treatment for 24 hrs by DTNB reagent based analysis. Particulars: time 48.0 hrs. The format is functional, cell-based.
For series [4], the system named is PC-12. Put plainly: Upregulation of Gpx expression in MPP+ induced rat PC-12 cells at 50 nM pretreated with compound for 24 hrs followed by MPP+ stimulation and measured after 6 hrs. The format is functional, cell-based. Particulars: time 30.0 hrs.
Series [5] concerns PC-12. Put plainly: Upregulation of xCT expression in MPP+ induced rat PC-12 cells at 50 nM pretreated with compound for 24 hrs followed by MPP+ stimulation and measured after 6 hrs. It counts as functional, cell-based. Particulars: time 30.0 hrs.
Series [6] concerns PC-12. Put plainly: Inhibition of MPP+ induced ROS production in rat PC-12 cells at 50 uM preincubated with compound for 24 hrs followed by MPP+ treatment for 24 hrs by DCFH-DA staining based fluorescence method. The format is functional, cell-based. Conditions: time 48.0 hrs.

SMILES strings stand for the structures. Activity calls are given as the source filed them. No cut-off for these calls is given here. Where a SMILES comes first, the peptide text is derived from it. [ ]: non-standard residue; d: D form. Dopa = N[C@@H](Cc1ccc(O)c(O)c1)C(=O)O

For orientation: Papp A→B means the apparent permeability from the apical to the basolateral side of a cell layer. Consider `COC(=O)[C@H](Cc1ccc(O)c(O)c1)NC(=O)[C@H](CCSC)NC(C)=O` (Ac-Met-[Dopa]-OMe), for which, in series [1], the Papp A→B at 3 h came out at 3.5 ×10⁻⁶ cm/s. The Papp at 18 h, 500 µM in series [2] amounted to 1.42 ×10⁻⁶ cm/s.
As for `COCCc1ccc(OCC(O)CNC(C)C)cc1` (stereo not given) [METOPROLOL], in series [1], the Papp A→B at 3 h was found to be 27.4 ×10⁻⁶ cm/s.
Same read-out and setting: with `NC(=O)N1c2ccccc2C=Cc2ccccc21` [CARBAMAZEPINE] the figure was 50.3 ×10⁻⁶ cm/s.
With `N[C@@H](Cc1ccc(O)c(O)c1)C(=O)O` [LEVODOPA], the inhibition result in the series on PC-12 [3] is “inactive”. Also, the outcome in the series with PC-12 [4] and in the series on PC-12 [5] was Active. The Papp A→B at 3 h in series [1] was determined as 0.82 ×10⁻⁶ cm/s. The Papp at 18 h, 500 µM in series [2] worked out at 0.75 ×10⁻⁶ cm/s. Further, in the series with PC-12 [6], the inhibition entry is “Active”.

For the origin of these results see ChEMBL document CHEMBL5352422, “Development of l-Dopa-containing diketopiperazines as blood-brain barrier shuttle” (Eur J Med Chem, 2022).
